{
  "source": "the RNAGym collection of RNA variant scans (doi:10.1126/science.aae0568)",
  "parents": {"B1": {"name": "tRNA (parent)", "chain": "GUUCCGUUGGCGUAAUGGUAACGCGUCUCCCUCCUAAGGAGAAGACUGCGGGUUCGAGUCCCGUACGGAACG"}},
  "note": "Fewer inactive variants are shown than the library holds.",
  "data": [
    {"variants_of": "B1", "assay": "yeast fitness relative to wild type (ratio to wild type); higher = fitter; tRNA-Arg(CCU), competitive growth, 37 C, YPD", "summary_of_the_method": "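Amplicons of the tRNA-Arg(CCU) gene were sequenced, 100-nucleotide paired-end, from the start population and from each end population of a pooled yeast competition. The competition, in six parallel replicates, lasted 24 hours in YPD at 37°C. Fitness relative to wild type was calculated from changes in genotype frequencies. Genotypes had to have ≥ 100 starting reads, and estimates < 0.5 were set to 0.5.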", "values": [
      {"variant": "GUUCCGUUGGCGUAAUGGUAGUGCGUCUCCCUCCUAAGGAGAAGAUUGCGGGUUCCAGUCCCGUACGGAACG", "note": "[A21G C22U C46U G56C]", "yeast fitness": "≤ 0.5"},
      {"variant": "GUUCCGUUGGCGUAAUGGUAGUGCGUCUCCCUCCUAAGGAGAAGACUGCGGGUUCGAGUCCCAUACGGAACG", "note": "[A21G C22U G63A]", "yeast fitness": 0.572},
      {"variant": "GUUCCGUUGGCGUAAUGGUAGCGAGUCUCCCUCCUAAGGAGAAGACUGCGGGUUCGAGUCCCGUACGGUGCG", "note": "[A21G C24A A69U A70G]", "yeast fitness": "≤ 0.5"},
      {"variant": "GUUCCGUUGGCGUAAUGGUAGCGGGUCUCCCUCCUAUGGAGAAGACUGCGGGUUCGAGUCCCGUACGGAACG", "note": "[A21G C24G A37U]", "yeast fitness": 0.573},
      {"variant": "GUUCCGUUGGCGUAAUGGUAGCGGGUCUCCAUCCUAAGGAGAAAACUGCGGGUUCGAGUCCCGUACGGAACG", "note": "[A21G C24G C31A G44A]", "yeast fitness": 0.571},
      {"variant": "GUUCCGUUGGCGUAAUGGUAGCGUGUCUCCCUCCUAAGGAGAAGACUGCGGGUUCGAGUCCCGUACGGAACG", "note": "[A21G C24U]", "yeast fitness": 0.989},
      {"variant": "GUUCCGUUGGCGUAAUGGUAGCGUGUCUCCCUCCUAAGGAGAAGACUGCGCGUUCGAGUCCCGUACGGAACG", "note": "[A21G C24U G51C]", "yeast fitness": "≤ 0.5"},
      {"variant": "GUUCCGUUGGCGUAAUGGUAGCGCGUAUCCCUCCUUAGGGGAAGACUGCGGCUUCGAGUCCCGUACAGAACG", "note": "[A21G C27A A36U A40G G52C G67A]", "yeast fitness": "≤ 0.5"},
      {"variant": "GUUCCGUUGGCGUAAUGGUAGCGCGUAUCCCUCCUAUGGAGAAGACUGCGGGUUCGAGUCCCCUACGGAACG", "note": "[A21G C27A A37U G63C]", "yeast fitness": "≤ 0.5"},
      {"variant": "GUUCCGUUGGCGUAAUGGUAGCGCGUGUACCUCCUAAGGAGAAGACUGCAGGUUCGAGUCCCGUACGGAACG", "note": "[A21G C27G C29A G50A]", "yeast fitness": "≤ 0.5"},
      {"variant": "GUUCCGUUGGCGUAAUGGUAGCGCGUGUCCCUCCUAAGGAGAAGACUGCGGGUUCGAGUCCCAUACGGAACG", "note": "[A21G C27G G63A]", "yeast fitness": "≤ 0.5"},
      {"variant": "GUUCCGUUGGCGUAAUGGUAGCGCGUUUCCCUCCUAAGGAGAAGACUGCGGGUUCGAGUCCCGUACGGCACG", "note": "[A21G C27U A69C]", "yeast fitness": 0.781},
      {"variant": "GUUCCGUUGGCGUAAUGGUAGCGCGUUUCCCUCCUAAGGAGAAGACUGCGGGUUCGAGUCCCGUACGGAGCG", "note": "[A21G C27U A70G]", "yeast fitness": 0.792},
      {"variant": "GUUCCGUUGGCGUAAUGGUAGCGCGUUUCCCUCCUAAGGAGAAGACUGCGGGUUCGAGUCGCGUUCGGAACG", "note": "[A21G C27U C61G A65U]", "yeast fitness": "≤ 0.5"},
      {"variant": "GUUCCGUUGGCGUAAUGGUAGCGCGUUUCCCUCCUAAGGAGAAGACUGCGGGUUCCAGUCCCGUACGGAACG", "note": "[A21G C27U G56C]", "yeast fitness": 0.57},
      {"variant": "GUUCCGUUGGCGUAAUGGUAGCGCGUCUACCUCCUAAGGAGAAGACUGCGGGUUCGAGUCCCGUACGGCACG", "note": "[A21G C29A A69C]", "yeast fitness": "≤ 0.5"},
      {"variant": "GUUCCGUUGGCGUAAUGGUAGCGCGUCUACCUCCUAAGGAGAAGAUUGCGGGUUCGAGCCCCGUACGGAACG", "note": "[A21G C29A C46U U59C]", "yeast fitness": "≤ 0.5"},
      {"variant": "GUUCCGUUGGCGUAAUGGUAGCGCGUCUGCCUCCUAAGGAGAAGAUUGCGGGUUCGAGUUCCGUACCGAACG", "note": "[A21G C29G C46U C60U G67C]", "yeast fitness": "≤ 0.5"},
      {"variant": "GUUCCGUUGGCGUAAUGGUAGCGCGUCUGCCUCCUAAGGAGAAGACUGCGGGUUCGAGUCCUGUACGGAACG", "note": "[A21G C29G C62U]", "yeast fitness": 0.651},
      {"variant": "GUUCCGUUGGCGUAAUGGUAGCGCGUCUGCCUCCUAAGGAGAAGACUGCGGGUUCGACUCCCGUACGGACCG", "note": "[A21G C29G G58C A70C]", "yeast fitness": "≤ 0.5"},
      {"variant": "GUUCCGUUGGCGUAAUGGUAGCGCGUCUUCCUCCUAAGGACAAGACUGCGGGUUCGAGUCCCGUACGGAACG", "note": "[A21G C29U G41C]", "yeast fitness": 0.562},
      {"variant": "GUUCCGUUGGCGUAAUGGUAGCGCGUCUCACUCCUAAGGAGAAGACUGCGGGUUCGAGUCCCGUACGGAACG", "note": "[A21G C30A]", "yeast fitness": 1},
      {"variant": "GUUCCGUUGGCGUAAUGGUAGCGCGUCUCAUUCCUAAGGAGAAGACUGCGGGUUCGGGUCCCGUUCGGUACG", "note": "[A21G C30A C31U A57G A65U A69U]", "yeast fitness": "≤ 0.5"},
      {"variant": "GUUCCGUUGGCGUAAUGGUAGCGCGUCUCACUCCUAAGGAGAAGACUGCGGGUUAGAGUCCCGUACGGAACG", "note": "[A21G C30A C55A]", "yeast fitness": "≤ 0.5"},
      {"variant": "GUUCCGUUGGCGUAAUGGUAGCGCGUCUCCUUCCUAAGGAGAAGACUGCGGGUUCGAGUCCCGUACGGAACG", "note": "[A21G C31U]", "yeast fitness": 0.872},
      {"variant": "GUUCCGUUGGCGUAAUGGUAGCGCGUCUCCCUACUAAGGAGAAGACUGCGGGUUCGAGUCCCGUCCGGACCG", "note": "[A21G C33A A65C A70C]", "yeast fitness": 0.54},
      {"variant": "GUUCCGUUGGCGUAAUGGUAGCGCGUCUCCCUACUAAGGAGAAGACUGCGGGUUAGAGUCCCGUCCGGACCG", "note": "[A21G C33A C55A A65C A70C]", "yeast fitness": "≤ 0.5"},
      {"variant": "GUUCCGUUGGCGUAAUGGUAGCGCGUCUCCCUGCUAAGGGGAAGACUGCGGGUUCGAGUCCCGUACGGAACG", "note": "[A21G C33G A40G]", "yeast fitness": 0.562},
      {"variant": "GUUCCGUUGGCGUAAUGGUAGCGCGUCUCCCUGGUAAGGAGAAGACAGCAGGUUCGAGUCCCGUACGGAACG", "note": "[A21G C33G C34G U47A G50A]", "yeast fitness": "≤ 0.5"},
      {"variant": "GUUCCGUUGGCGUAAUGGUAGCGCGUCUCCCUCAUAAGGAGAAGACUGCGGGUUCGAGUCCCGUACGGAACG", "note": "[A21G C34A]", "yeast fitness": 0.646},
      {"variant": "GUUCCGUUGGCGUAAUGGUAGCGCGUCUCCCUCGUAAGGAGUAGACUGCGGGUUCGAGUCCCGUACGGAACG", "note": "[A21G C34G A42U]", "yeast fitness": "≤ 0.5"},
      {"variant": "GUUCCGUUGGCGUAAUGGUAGCGCGUCUCCCUCGUAAGGAGAAGACUGCGGGUUGGAGUCCCGUACGGAACG", "note": "[A21G C34G C55G]", "yeast fitness": "≤ 0.5"},
      {"variant": "GUUCCGUUGGCGUAAUGGUAGCGCGUCUCCCUCUUAAGGAGAAGACUGCGGGUUCGAGUCCCGUCCGGAACG", "note": "[A21G C34U A65C]", "yeast fitness": "≤ 0.5"},
      {"variant": "GUUCCGUUGGCGUAAUGGUAGCGCGUCUCCCUCUUAAGGAGAAGACUGCGGGUUCGAGUCCCUUACGGAACG", "note": "[A21G C34U G63U]", "yeast fitness": "≤ 0.5"},
      {"variant": "GUUCCGUUGGCGUAAUGGUAGCGCGUCUCCCUCCUAAGGAGAAGAGUGCGGGUUCGAGUCCCGUACGGAACG", "note": "[A21G C46G]", "yeast fitness": 0.987},
      {"variant": "GUUCCGUUGGCGUAAUGGUAGCGCGUCUCCCUCCUAAGGAGAAGACUGAGGGUUCGAGUCCUGUACGGAACG", "note": "[A21G C49A C62U]", "yeast fitness": 0.544},
      {"variant": "GUUCCGUUGGCGUAAUGGUAGCGCGUCUCCCUCCUAAGGAGAAGACUGAGGGUUCAAGUCCCGUACGGAACG", "note": "[A21G C49A G56A]", "yeast fitness": 0.533},
      {"variant": "GUUCCGUUGGCGUAAUGGUAGCGCGUCUCCCUCCUAAGGAGAAGACUGAGGGUCCGAGUCCCGUGCGGAACG", "note": "[A21G C49A U54C A65G]", "yeast fitness": "≤ 0.5"}
    ]}
  ]
}
